Experimental data gathered from unrelated publications.
Target: Mitogen-activated protein kinase kinase kinase 11 (MAP3K11, Homo sapiens, UniProt Q16584)

| Structure (SMILES) | read-out | action | method | concentration | quantity | result |
| --- | --- | --- | --- | --- | --- | --- |
| CN1CCN(C(=O)c2ccc(NC(=O)Nc3ccc(N(C)c4ccnc(Nc5ccc(CS(C)(=O)=O)cc5)n4)cc3)cc2)CC1 | binding | – | – | 1 µM | remaining binding | 91% |
| C=CC(=O)N1CCC[C@@H](n2nc(-c3ccc(Oc4ccccc4)cc3)c3c(N)ncnc32)C1 | enzyme activity | inhibitor | – | 1 µM | inhibition | 0% |
| CC(C)S(=O)(=O)c1ccc2nccc(Nc3ccc4sc(C5CCCC5)nc4c3)c2c1 | enzyme activity | inhibitor | – | 1 µM | activity vs control | 98% |
| C1=C/COCc2cc(ccc2OCCN2CCCC2)Nc2nccc(n2)-c2cccc(c2)COC/1 | cell-free assay | – | – | 0.1 µM | remaining signal | 100% |
| C#Cc1cc(-c2cc(Nc3nc(N[C@@H](C)c4ccc(F)cn4)ncc3Cl)n[nH]2)ccc1C=O | enzyme activity | inhibitor | – | 0.2 µM | inhibition | 72.5% |
| CCCCC(=O)Nc1ccc(-c2ccc3ncn(CCC)c(=O)c3c2)cn1 | binding | – | competition with immobilised ligand | 0.5 µM | remaining binding | 82% |
| C=CC(=O)N1CCC([C@@H]2CCNc3c(C(N)=O)c(-c4ccc(Oc5ccccc5)cc4)nn32)CC1 | enzyme activity | inhibitor | – | 1 µM | inhibition | 0% |
| COc1ccc2[nH]c3c4[nH]c5ccc(OC)cc5c4c4c(c3c2c1)C(=O)NC4=O | binding | – | – | 1 µM | remaining binding | 5.6% |
